Bioassay records (PubChem BioAssay)
MrgX1 ag = activates human MrgX1 receptor signaling | Q96LB2 | MrgX1-HEK293 cells, Fluo-4 calcium fluorescence, agonist mode; hits give high values | B-score at 10 µM | hit rate 0.44% among 310,000 | AID 588627;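 active = calcium response B-score plate-corrected fluorescence ratio at least 3 library SD, with starting fluorescence B-score inside 5 SD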
Target sequence (Q96LB2 whole entry, looked up): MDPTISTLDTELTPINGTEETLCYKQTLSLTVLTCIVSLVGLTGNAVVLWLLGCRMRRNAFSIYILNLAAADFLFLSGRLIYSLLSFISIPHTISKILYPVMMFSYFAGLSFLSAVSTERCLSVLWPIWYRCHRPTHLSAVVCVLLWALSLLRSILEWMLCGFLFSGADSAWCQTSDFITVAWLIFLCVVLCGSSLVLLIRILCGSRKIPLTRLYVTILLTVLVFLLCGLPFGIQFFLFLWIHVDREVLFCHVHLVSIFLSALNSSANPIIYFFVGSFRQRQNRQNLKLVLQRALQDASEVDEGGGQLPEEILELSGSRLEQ
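Test system: HEK293 cells stably expressing human MrgX1 receptor; amount: 15,000 cells per well; doses: compound delivered in addition one of three; times: overnight plating before 1 h dye loading; detection: Fluo-4 NW calcium-flux fluorescence, kinetic read; read-out basis: B-scored fluorescence response ratio; controls: positive and negative controls per plate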
RGS4 pot = potentiators or activators of RGS4. HEK293 M3R/inducible RGS4, carbachol calcium flux Fluo4; hits give low values. B-score at 10 µM. hit rate 0.92% among 310,000;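 active = B-score of the integrated calcium signal more than 4 SD below the library mean, with starting fluorescence not abnormally high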;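 also: negative B-score means reduced calcium response which marks RGS4 activation or potentiation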
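test system = M3R-expressing HEK293 line, RGS4 induced by doxycycline | probe or stimulus = carbachol at ECmax as muscarinic agonist stimulus | timing = dye loading 30 min 37 °C, buffer rest 30 min RT | signal = calcium dye Fluo4 fluorescence | evaluation = B score from integrated fluorescence ratio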
MrgX1 antagonist = antagonists of human MrgX1 receptor. AID 588676. Q96LB2. hit rate 1.3% among 310,000. B-score at 10 µM. MRGX1-HEK293 calcium flux, Fluo-4, BAM8-22 antagonism; hits give low values;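 active = calcium-response B-score plate-corrected more than 3 library SD below zero, starting fluorescence within 5 deviations, no agonist response on first addition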;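 also: peak minus trough fluorescence over baseline after final BAM8-22 challenge near maximal dose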
RGS4 block = inhibitors of human RGS4; HEK293 M3R/RGS4 inducible, Fluo-4 calcium flux; hits give high values; triggered by carbachol at its EC20; hit rate 0.45% among 310,000; P49798; AID 463165; B-score at 10 µM;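 active = B-score, a plate-corrected calcium signal, over three deviations above library mean, with baseline fluorescence within five deviations of library mean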;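 also: RGS4 expression induced by doxycycline in cells with stable M3 receptor; B-score is computed from the integrated fluorescence ratio over baseline after carbachol; higher B-score means a larger calcium signal and so more RGS4 inhibition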
Target sequence (P49798 whole entry, looked up): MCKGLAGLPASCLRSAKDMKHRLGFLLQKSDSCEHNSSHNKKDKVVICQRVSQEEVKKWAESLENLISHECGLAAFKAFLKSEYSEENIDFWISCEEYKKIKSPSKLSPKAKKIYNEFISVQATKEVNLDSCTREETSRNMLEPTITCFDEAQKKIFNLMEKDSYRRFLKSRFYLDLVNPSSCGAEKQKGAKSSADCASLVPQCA
MrgX1 allo act = allosterically activates human MrgX1 receptor signaling; MrgX1-HEK293, Fluo-4 calcium flux, FDSS; hits give high values; AID 588675; B-score at 10 µM; hit rate 0.63% among 310,000; Q96LB2;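 active = plate-corrected calcium response at least 3 library SD above typical, normal starting fluorescence, not activating the receptor alone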;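 also: compound read alongside a low EC10 to EC30 dose of BAM8-22 agonist; peak minus trough fluorescence over baseline measured at the second addition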
MrgX1 antag conf = reconfirmed antagonist of human MrgX1 receptor signaling | shares compounds with MrgX1 antagonist | MrgX1-HEK293, BAM8-22 calcium flux, Fluo-4; hits give low values | remaining BAM8-22 calcium response % of control (hits give low values), % at 10 µM | hit rate 19% among 2,300;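 active = remaining agonist calcium response no higher than 100% minus 3 SD of agonist-only control wells, with starting fluorescence near control levels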;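 also: agonist BAM8-22 given at a near maximal EC90 to ECmax level; peak minus minimum fluorescence divided by baseline after agonist addition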
HEK293 Ca flux = MrgX1 antagonist counter-screen hit in parental HEK293 cells. Fluo-4 calcium fluorescence, FDSS. shares compounds with MrgX1 antagonist. fluorescence ratio F(max-min)/F0 at 10 µM. hit rate 2% among 4,000;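 active = duplicate-averaged calcium fluorescence ratio at least three times the standard deviation of buffer wells, a nonspecific response in parental cells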
HEK293 Ca counter = activity in parental HEK293 cells without MrgX1 | fluorescence ratio F(max-min)/F0 at 10 µM | parental HEK293 calcium flux, Fluo-4 fluorescence ratio; hits give high values | hit rate 0.4% among 4,000 | shares compounds with MrgX1 antagonist;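 active = calcium fluorescence ratio, averaged over duplicates, at least 3 SD of the buffer-well ratio, meaning a nonspecific response in receptor-free cells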;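 also: untransfected parental HEK293 lacking MrgX1 used as counterscreen for MrgX1 allosteric activators; fluorescence change taken during the second addition on a kinetic imager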
HEK293 Ca cntr2 = counter-screen for MrgX1 activators: effect in parental HEK293 cells. fluorescence ratio F(max-min)/F0 at 10 µM. hit rate 8.7% among 4,000. shares compounds with MrgX1 antagonist. Fluo-4 calcium fluorescence (FDSS); hits give high values;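 active = calcium fluorescence ratio at least three times the spread of buffer wells, meaning a non-specific response in parental cells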
* = called active by the depositor; i = inactive; . = not tested or not shown. A selection: hits, their analogues and other compounds. The true share with any hit is near 3.5%.

SMILES	MrgX1 ag	RGS4 pot	MrgX1 antagonist	RGS4 block	MrgX1 allo act	MrgX1 antag conf	HEK293 Ca flux	HEK293 Ca counter	HEK293 Ca cntr2
S=C(NCCNC(=S)Nc1ccccc1Cl)Nc1ccccc1Cl	i	i	-4.7*	i	i	85%*	i	i	i
O=C(Nc1nncs1)C1CC(=O)N(C2CCCC2)C1 (stereo not drawn)	i	i	i	i	i	.	.	.	.
CCCC1(C)NC(=O)c2ccccc2O1 (stereo not drawn)	i	i	-4.9*	i	i	i	i	i	i
NS(=O)(=O)c1ccc(CNC(=O)/C=C/c2cccc(Cl)c2)cc1	i	i	i	i	i	.	.	.	.
Cc1ccc(N2C(=O)c3ccccc3NC2C(C)Cc2ccc3c(c2)OCO3)cc1 (stereo not drawn)	i	i	-5.1*	i	i	i	i	i	i
O=[N+]([O-])c1cccc(-c2n[nH]c(=S)n2Cc2ccccc2)c1	i	i	-17*	i	i	i	i	i	i
CCOCC(=O)Nc1ccc([N+](=O)[O-])cc1Cl	i	i	i	i	i	.	.	.	.
Brc1c(OCCOCCn2cncn2)ccc2ccccc12	i	i	i	i	i	.	.	.	.
FC(F)(F)c1ccccc1NC(=S)N1CCN(Cc2ccc3c(c2)OCO3)CC1	i	i	-7.4*	i	i	i	i	i	i
Cc1cccc(OC2CCN(Cc3c(C(=O)N4CCCC4)nc4ccccn34)CC2)c1	i	i	i	i	i	.	.	.	.
Cc1ccc(C(=O)Nc2ccc3c(c2)nc(CCNC(=O)c2ccco2)n3C)cc1	i	i	i	i	i	.	.	.	.
O=C(O)CCCC(=O)Nc1ccccc1C(=O)N1CCCC1	i	i	-5.5*	i	i	i	i	i	i
Cc1ccc(C(=O)OCc2nnc(-c3ccccc3)o2)cc1S(=O)(=O)N1CCOCC1	i	i	-4.6*	i	i	83%*	i	i	i
O=C(O)CCc1[nH]c2ccccc2c1Sc1ccccc1	i	i	i	i	i	.	.	.	.
O=C(N/N=C/c1ccc(OC2CSC2)cc1)c1ccccc1	i	i	i	i	i	.	.	.	.
O=C(NC(NC(=S)Nc1ccc(Cl)c(Cl)c1)C(Cl)(Cl)Cl)c1ccco1 (stereo not drawn)	i	i	i	i	i	.	.	.	.
Cc1cc2nc(-c3ccc(SCC(=O)Nc4ccc(S(=O)(=O)N5CCCC5)cc4)nc3)[nH]c2cc1C	i	i	i	i	i	.	.	.	.
Cc1ccc(S(=O)(=O)c2cc3c(=O)n4ccccc4nc3n(Cc3ccco3)c2=N)cc1	i	i	-4.6*	i	i	76%*	i	i	i
Cc1c(CCO)c(=O)[nH]n1S(=O)(=O)c1ccc(Cl)cc1Cl	i	i	i	i	i	.	.	.	.
CCOC(=O)c1ccc2c(c1)nc(COc1ccc3ccccc3c1)n2CC	i	-7.3*	-5.2*	i	i	i	i	i	i
O=C(COC(=O)c1ccc(O)cc1)Nc1ccc(OC(F)F)cc1	i	i	i	i	i	.	.	.	.
